Measured values collected from several papers.
Each line is one published result; the experiments were not run side by side.
Target: Myosin light chain kinase, smooth muscle (MYLK, Homo sapiens, UniProt Q15746)

SMILES	test	conditions	endpoint	result
C[C@H](c1ccc(F)cc1)N(Cc1cccc(C(=O)O)c1)C(=O)c1cnc2ccccc2c1	cell-free assay, competition with immobilised ligand	1 µM	remaining binding	76%
CC(C)(C)c1nc(-c2cccc(NS(=O)(=O)c3c(F)cccc3F)c2F)c(-c2ccnc(N)n2)s1	enzyme activity, inhibitor, radiometric	1 µM	remaining activity	74%
C[C@H](NC(=O)c1cnc2n1[C@](C)(Cc1ccc(C#N)cc1)C(=O)N2c1cc(Cl)c(F)c(Cl)c1)C(=O)NC1(c2ccccn2)CC1	cell-free assay, competition with immobilised ligand	1 µM	remaining binding	100%
Oc1cccc(-c2nc(N3CCOCC3)c3oc4ncccc4c3n2)c1	enzyme activity, inhibitor	10 µM	remaining activity	48%
Nc1nc(NC2CCCCC2)sc1C(=O)c1ccccc1	enzyme activity, inhibitor	10 µM	remaining activity	44%
Cc1sc(C(=O)NC2COC2)cc1-n1cc(NC(=O)Nc2c(F)cccc2Cl)cn1	enzyme activity, inhibitor	10 µM	remaining activity	103%
C[S+]([O-])c1ccc(-c2nc(-c3ccncc3)c(-c3ccc(F)cc3)[nH]2)cc1 (centres unmarked)	cell-free assay	0.5 µM	remaining signal	101%
Cn1cncc1C1=CN(c2ncnc3[nH]cnc23)CCS1	enzyme activity, inhibitor, radiometric	50 nM	inhibition	18.2%
FC(F)c1nc2ccccc2n1-c1nc(N2CCOCC2)nc(N2CCOCC2)n1	enzyme activity, inhibitor	10 µM	remaining activity	91%
O=C(Nc1ccc(Oc2ccc(F)cc2)cc1)N1CCc2ncccc2[C@H]1c1ccc(F)cc1	cell-free assay, competition with immobilised ligand	1 µM	remaining binding	100%
COc1cc(/C=C/C(=O)CC(=O)/C=C/c2ccc(O)c(OC)c2)ccc1O	enzyme activity, inhibitor	1 µM	activity vs control	70%
Cn1c2c(Cl)c(Cl)ccc2c2cc(N)[nH]c(=O)c21	thermal stability, DSF	10 µM	ΔTm	0.1 °C
Cn1nc(C(=O)NCc2ccc(C(=O)O)cc2)cc1-c1ccc2[nH]ccc2c1	cell-free assay, competition with immobilised ligand	0.1 µM	remaining binding	62%
C[C@@H]1CCN(c2nccc(-c3cnn4ncccc34)n2)C1	binding	1 µM	remaining binding	92%
COc1cc(Nc2cnc(C#N)c(O[C@H](C)CN(C)C)n2)ncc1-c1cnn(C)c1	enzyme activity, inhibitor, radiometric	10 µM	remaining activity	103%
CN(C)c1ncnc(-c2ccc3nc(Nc4cc(CN5CCN(C(=O)CC(F)(F)F)CC5)ccn4)[nH]c3c2)c1Cl	cell-free assay, competition with immobilised ligand	1 µM	remaining binding	68%
Cn1cnc(Br)c1C1=CN(c2ncnc3[nH]cnc23)CCS1	enzyme activity, inhibitor, radiometric	50 nM	inhibition	33.5%
Oc1cccc(-c2nc(N3CCOCC3)c3oc4ncccc4c3n2)c1	cell-free assay	0.5 µM	remaining signal	77.1%
Cc1nc(N2CC[C@@H](O)C2)ncc1-c1cc(C(F)(F)F)cc2[nH]ncc12	binding, competition with immobilised ligand	1 µM	remaining binding	100%
O=C1Nc2ccc(Cl)cc2C1=Cc1cc(Cl)c(O)c(Cl)c1	cell-free assay	0.5 µM	remaining signal	62.3%
Nc1ncnc2occ(-c3ccc(NC(=O)Nc4cc(C(F)(F)F)ccc4F)cc3)c12	enzyme activity, inhibitor	20 µM	remaining activity	42%
O=C1NC(=O)c2cc(Nc3ccc(F)cc3)c(Nc3ccc(F)cc3)cc21	cell-free assay	0.5 µM	remaining signal	100%
O=C(Nc1cccnn1)N1CCC(=Cc2cccc(Oc3ccc(C(F)(F)F)cn3)c2)CC1	cell-free assay, competition with immobilised ligand	1 µM	remaining binding	100%
CCN(CC)c1ccc(C2=NNC(=O)CC2C)cc1[N+](=O)[O-] (centres unmarked)	enzyme activity, inhibitor	10 µM	remaining activity	90%
COCCOc1nc(-c2ccc(Cl)nc2)nc2c1CN(C(=O)c1ncn3ccccc13)CC2	cell-free assay, competition with immobilised ligand	0.1 µM	remaining binding	70%
O=C(Nc1cnn(-c2csc(C(=O)NC3COC3)c2)c1)Nc1c(F)cccc1Cl	enzyme activity, inhibitor	5 µM	remaining activity	95.9%
